From ChEMBL document CHEMBL5131377, “Structure-Activity Relationship Studies of Trisubstituted Isoxazoles as Selective Allosteric Ligands for the Retinoic-Acid-Receptor-Related Orphan Receptor γt” (J Med Chem, 2021) come the findings set out here.

The nature of data set [1]: Microsomal stability in human liver microsomes assessed as intrinsic clearance at 1 uM measured up to 50 mins in presence of NADPH by LC-MS/MS analysis. The class given is ADME, Microsome. The essentials:
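Oxidative stability in NADPH-supplemented human liver microsomes; compound at 1 μM, depletion followed by LC–MS/MS for up to 50 min at 37 °C. Intrinsic clearance calculated from half-life, assay volume and microsomal protein amount (μL/min/mg).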
(Liver microsomes are vesicles of endoplasmic reticulum, rich in cytochrome P450 enzymes.)

A short description of data set [2]: Stability in human plasma assessed as parent compound remaining at 5 uM measured after 1 hr by LC-MS/MS analysis relative to control. The class given is ADME, cell-free. To be noted: read-out: Stability. A digest of the protocol: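 Compound at 5 μM incubated 1 h at 37 °C in 50% human plasma in PBS; % remaining determined by LC–MS.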
Data set [3] in a line: Permeability of the compound at 500 uM after 20 hrs by PAMPA. The class given is ADME. The essentials:
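Artificial membrane permeation with 500 μM compound in the donor compartment; after 20 h, receiver wells read by spectrophotometry and % flux derived by normalizing to flux across a blank filter.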

Data set [4] in a line: Kinetic aqueous solubility of compound in HEPES buffer at pH 7.4 at 500 uM measured after 90 mins by spectrophotometry analysis. The class given is physicochemical. The essentials:
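Compound-saturated HEPES buffer (pH 7.4, from DMSO stocks, 500 μM) shaken 90 min at room temperature, filtered, then diluted with an equal volume of acetonitrile.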

With `O=C(O)c1ccc(OCc2c(-c3c(Cl)cccc3C(F)(F)F)noc2-c2cn[nH]c2)cc1`, the CLH in data set [1] came to 8.8 µL/min/mg. Further, the remaining at 1 h, 5 µM in data set [2] stood at 100%. Besides, in data set [3], the permeability is 23%. In data set [4], this molecule had a Kinetic_solubility of 476 µM.

In the case of `O=C(O)c1ccc(OCc2c(-c3c(Cl)cccc3C(F)(F)F)noc2-c2ccc[nH]2)cc1`, in data set [1], the CLH amounted to 68 µL/min/mg. For the same molecule, the remaining at 1 h, 5 µM in data set [2] is 89.5%. This molecule gave a permeability in data set [3] of 50.5%. This molecule yielded a Kinetic_solubility in data set [4] of 421 µM.

Regarding `O=C(O)c1ccc(OCc2c(-c3c(Cl)cccc3C(F)(F)F)noc2-c2cc[nH]c2)cc1F`, the CLH in data set [1] came out at 77 µL/min/mg. In addition, in data set [2], the remaining at 1 h, 5 µM stood at 97.1%. The same molecule yielded a permeability in data set [3] of 37.3%. This molecule also showed a Kinetic_solubility in data set [4] of 445 µM.

Take `O=C(O)c1ccc(NCc2c(-c3c(Cl)cccc3C(F)(F)F)noc2-c2cc[nH]c2)cc1`: the CLH in data set [1] is 31.2 µL/min/mg. Besides, the remaining at 1 h, 5 µM in data set [2] was 79.1%. The molecule further returned a permeability in data set [3] of 36.1%. This molecule returned a Kinetic_solubility in data set [4] of 460 µM.

Turning to `O=C(O)c1ccc(/C=C/c2c(-c3c(Cl)cccc3C(F)(F)F)noc2-c2cc[nH]c2)cc1`, in data set [1], the CLH worked out at 69 µL/min/mg. For the same molecule, the remaining at 1 h, 5 µM in data set [2] came to 59.5%. This molecule also displayed a permeability in data set [3] of 40.3%. Further, the Kinetic_solubility in data set [4] was found to be 392 µM.

`O=C(O)c1ccc(OCc2c(-c3c(Cl)cccc3C(F)(F)F)noc2-c2cc[nH]c2)cc1`: the CLH in data set [1] was determined as 57.8 µL/min/mg. Further, in data set [2], the remaining at 1 h, 5 µM came out at 74.2%. The molecule also displayed a permeability in data set [3] of 40.9%. This molecule returned a Kinetic_solubility in data set [4] of 436 µM.

`O=C(O)c1ccc(-c2nn(C(=O)c3c(Cl)cccc3C(F)(F)F)c3ccccc23)cc1`: the CLH in data set [1] worked out at 0.4 µL/min/mg. The remaining at 1 h, 5 µM in data set [2] was found to be 95.5%. In data set [3], the permeability is reported as 29.7%. In data set [4], this molecule showed a Kinetic_solubility of 423 µM.
